Measured values published in ChEMBL document CHEMBL4346654 (Eur J Med Chem, 2019).
Values after ≈ are worked out from the molar mass of the structure shown.

Tests used:
Format in all cases: functional
Staphylococcus aureus [1] = test: Antibacterial activity against MLS-resistant Staphylococcus aureus PU 20 expressing constitutive ermC gene assessed as reduction in microbial growth by CLSI based two-fold broth dilution method
Streptococcus pyogenes [2] = test: Bactericidal activity against MLS-resistant Streptococcus pyogenes 01-968 expressing inducible ermB gene pretreated followed by subculture in absence of compound measured after 24 hrs
Method in brief: (§1)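 MBC assay. Following MIC determination by CLSI standard two-fold broth dilution, samples at 1–8 fold MIC were transferred to fresh culture medium. They were subcultured for 24 h without antibiotic. Isolates were identified by 16S rDNA sequencing. S. aureus ATCC 29213 was used as a control strain.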

Staphylococcus aureus [3] = test: Bactericidal activity against MLS/methicillin-resistant Staphylococcus aureus PU 32 expressing inducible ermA gene pretreated followed by subculture in absence of compound measured after 24 hrs; method in brief: as §1
Streptococcus pneumoniae [4] = test: Antibacterial activity against penicillin-susceptible Streptococcus pneumoniae PU 09 expressing mef gene assessed as reduction in microbial growth by CLSI based two-fold broth dilution method
Haemophilus influenzae [5] = test: Bactericidal activity against azithromycin-susceptible Haemophilus influenzae ATCC 49247 pretreated followed by subculture in absence of compound measured after 24 hrs
Method in brief: (§2)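 Isolates were identified by 16S rDNA sequencing. MIC was determined by CLSI-recommended two-fold broth dilution. For MBC, samples from 1–8 fold MIC were transferred to culture medium and subcultured for 24 h without antibiotic.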

Streptococcus pneumoniae [6] = test: Antibacterial activity against Streptococcus pneumoniae 07P390 expressing constitutive ermB gene assessed as reduction in microbial growth by CLSI based two-fold broth dilution method
Streptococcus pyogenes [7] = test: Selectivity ratio of MBC to MIC for MLS-resistant Streptococcus pyogenes 01-968 expressing inducible ermB gene
Method in brief: (§3)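 MBC/MIC ratio. MIC was measured by CLSI standard two-fold broth dilution. MBC was measured by transferring samples at 1–8 fold MIC to culture medium and subculturing for 24 h without antibiotic. Isolates were identified by 16S rDNA sequencing.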

Staphylococcus aureus [8] = test: Bactericidal activity against MLS-resistant Staphylococcus aureus PU 20 expressing constitutive ermC gene pretreated followed by subculture in absence of compound measured after 24 hrs; method in brief: as §1
Staphylococcus aureus [9] = test: Antibacterial activity against MLS-resistant Staphylococcus aureus PU 32 expressing inducible ermA gene assessed as reduction in microbial growth by CLSI based two-fold broth dilution method
Streptococcus pneumoniae [10] = test: Bactericidal activity against Streptococcus pneumoniae 07P390 expressing constitutive ermB gene pretreated followed by subculture in absence of compound measured after 24 hrs; method in brief: as §2
Streptococcus pneumoniae [11] = test: Selectivity ratio of MBC to MIC for erythromycin-susceptible Streptococcus pneumoniae ATCC49619; method in brief: as §2
Haemophilus influenzae [12] = test: Selectivity ratio of MBC to MIC for azithromycin-susceptible Haemophilus influenzae ATCC 49247; method in brief: as §2
Streptococcus pneumoniae [13] = test: Antibacterial activity against erythromycin-susceptible Streptococcus pneumoniae ATCC49619 assessed as reduction in microbial growth by CLSI based two-fold broth dilution method
Streptococcus pyogenes [14] = test: Antibacterial activity against MLS-resistant Streptococcus pyogenes 01-968 expressing inducible ermB gene assessed as reduction in microbial growth by CLSI based two-fold broth dilution method
Streptococcus pneumoniae [15] = test: Selectivity ratio of MBC to MIC for penicillin-susceptible Streptococcus pneumoniae PU 09 expressing mef gene; method in brief: as §2
Streptococcus pneumoniae [16] = test: Bactericidal activity against penicillin-susceptible Streptococcus pneumoniae PU 09 expressing mef gene pretreated followed by subculture in absence of compound measured after 24 hrs; method in brief: as §2
Staphylococcus aureus [17] = test: Selectivity ratio of MBC to MIC for MLS/methicillin-resistant Staphylococcus aureus PU 32 expressing inducible ermA gene; method in brief: as §3
Streptococcus pneumoniae [18] = test: Bactericidal activity against erythromycin-susceptible Streptococcus pneumoniae ATCC49619 pretreated followed by subculture in absence of compound measured after 24 hrs; method in brief: as §2
Haemophilus influenzae [19] = test: Antibacterial activity against azithromycin-susceptible Haemophilus influenzae ATCC 49247 assessed as reduction in microbial growth by CLSI based two-fold broth dilution method
Streptococcus pneumoniae [20] = test: Selectivity ratio of MBC to MIC for Streptococcus pneumoniae 07P390 expressing constitutive ermB gene; method in brief: as §2

SMILES | MIC (Staphylococcus aureus [1]) [µg/mL] | MBC (Streptococcus pyogenes [2]) [µg/mL] | MBC (Staphylococcus aureus [3]) [µg/mL] | MIC (Streptococcus pneumoniae [4]) [µg/mL] | MBC (Haemophilus influenzae [5]) [µg/mL] | MIC (Streptococcus pneumoniae [6]) [µg/mL] | Selectivity ratio (Streptococcus pyogenes [7]) | MBC (Staphylococcus aureus [8]) [µg/mL] | MIC (Staphylococcus aureus [9]) [µg/mL] | MBC (Streptococcus pneumoniae [10]) [µg/mL] | Selectivity ratio (Streptococcus pneumoniae [11]) | Selectivity ratio (Haemophilus influenzae [12]) | MIC (Streptococcus pneumoniae [13]) [µg/mL] | MIC (Streptococcus pyogenes [14]) [µg/mL] | Selectivity ratio (Streptococcus pneumoniae [15]) | MBC (Streptococcus pneumoniae [16]) [µg/mL] | Selectivity ratio (Staphylococcus aureus [17]) | MBC (Streptococcus pneumoniae [18]) [µg/mL] | MIC (Haemophilus influenzae [19]) [µg/mL] | Selectivity ratio (Streptococcus pneumoniae [20])
CC[C@H]1OC(=O)[C@@](C)(F)C(=O)[C@H](C)[C@@H](O[C@@H]2O[C@H](C)C[C@H](N(C)C)[C@H]2O)[C@](C)(OC)C[C@@H](C)/C(=N\OC/C=C/c2cncc(C(N)=O)c2)[C@H](C)[C@H]2OC(=O)O[C@@]21C | 256 | > 0.5 | > 2 | 0.5 | 16 (≈ 19.8 µM) | 32 | >8 | > 256 | 0.25 | > 32 | 1 | 2 | 0.031 | 0.062 | 2 | 1 (≈ 1.24 µM) | >8 | 0.031 (≈ 0.0384 µM) | 8 | 
CC[C@H]1OC(=O)[C@@](C)(F)C(=O)[C@H](C)[C@@H](O[C@@H]2O[C@H](C)C[C@H](N(C)C)[C@H]2O)[C@](C)(OC)C[C@@H](C)/C(=N\OC/C=C/c2cncc(O)c2)[C@H](C)[C@H]2OC(=O)O[C@@]21C | 256 | > 0.5 | > 2 | 2 | 16 (≈ 20.5 µM) | 32 | >8 | > 256 | 0.25 | > 32 | 4 | 1 | 0.125 | 0.062 | 2 | 4 (≈ 5.13 µM) | >8 | 0.5 (≈ 0.641 µM) | 16 | 
CC[C@H]1OC(=O)[C@@](C)(F)C(=O)[C@H](C)[C@@H](O[C@@H]2O[C@H](C)C[C@H](N(C)C)[C@H]2O)[C@](C)(OC/C=C/c2ccc3[nH]cc(C(=O)O)c(=O)c3c2)C[C@@H](C)/C(=N\OC)[C@H](C)[C@H]2OC(=O)O[C@@]21C | > 256 | 0.062 (≈ 0.0709 µM) | 2 (≈ 2.29 µM) | 2 | 16 (≈ 18.3 µM) | 0.5 | 2 |  | 0.5 | 4 (≈ 4.58 µM) | 1 | 2 | 0.062 | 0.031 | 2 | 4 (≈ 4.58 µM) | 4 | 0.062 (≈ 0.0709 µM) | 8 | 8
CC[C@H]1OC(=O)[C@@](C)(F)C(=O)[C@H](C)[C@@H](O[C@@H]2O[C@H](C)C[C@H](N(C)C)[C@H]2O)[C@](C)(OC)C[C@@H](C)/C(=N\OC/C=C/c2ccc3[nH]ccc(=O)c3c2)[C@H](C)[C@H]2OC(=O)O[C@@]21C | 256 | > 0.5 | > 8 | 4 | 32 (≈ 38.6 µM) | 16 | >8 | > 256 | 1 | 32 (≈ 38.6 µM) | 4 | 2 | 0.125 | 0.062 | 2 | 8 (≈ 9.64 µM) | >8 | 0.5 (≈ 0.602 µM) | 16 | 2
CC[C@H]1OC(=O)[C@@](C)(F)C(=O)[C@H](C)[C@@H](O[C@@H]2O[C@H](C)C[C@H](N(C)C)[C@H]2O)[C@](C)(OC)C[C@@H](C)/C(=N\OCC#Cc2cncc(C(=O)NC)c2)[C@H](C)[C@H]2OC(=O)O[C@@]21C | 256 | > 0.5 | > 4 | 1 | 16 (≈ 19.5 µM) | 32 | >8 | > 256 | 0.5 | > 32 | 2 | 2 | 0.125 | 0.062 | 1 | 1 (≈ 1.22 µM) | >8 | 0.25 (≈ 0.305 µM) | 8 | 
CC[C@H]1OC(=O)[C@@](C)(F)C(=O)[C@H](C)[C@@H](O[C@@H]2O[C@H](C)C[C@H](N(C)C)[C@H]2O)[C@](C)(OC/C=C/c2cncc(C(=O)O)c2)C[C@@H](C)/C(=N\OC)[C@H](C)[C@H]2OC(=O)O[C@@]21C | > 256 | > 1 | > 16 | 32 | 8 (≈ 9.9 µM) | 1 | >8 |  | 2 | 4 (≈ 4.95 µM) | 2 | 1 | 0.25 | 0.125 |  | > 32 | >8 | 0.5 (≈ 0.619 µM) | 8 | 4
CC[C@H]1OC(=O)[C@@](C)(F)C(=O)[C@H](C)[C@@H](O[C@@H]2O[C@H](C)C[C@H](N(C)C)[C@H]2O)[C@](C)(OC/C=C/c2cncc(C(N)=O)c2)C[C@@H](C)/C(=N\OC)[C@H](C)[C@H]2OC(=O)O[C@@]21C | > 256 | > 0.25 | > 1 | 2 | 8 (≈ 9.91 µM) | 0.5 | >8 |  | 0.125 | 4 (≈ 4.96 µM) | 2 | 2 | 0.062 | 0.031 | 4 | 8 (≈ 9.91 µM) | >8 | 0.125 (≈ 0.155 µM) | 4 | 8
CC[C@H]1OC(=O)[C@@](C)(F)C(=O)[C@H](C)[C@@H](O[C@@H]2O[C@H](C)C[C@H](N(C)C)[C@H]2O)[C@](C)(OC)C[C@@H](C)/C(=N\OC/C=C/c2ccc3[nH]cc(C(=O)O)c(=O)c3c2)[C@H](C)[C@H]2OC(=O)O[C@@]21C | 256 | > 0.125 | 16 (≈ 18.3 µM) | 2 | 32 (≈ 36.6 µM) | 4 | >8 | > 256 | 2 | 16 (≈ 18.3 µM) | 1 | 1 | 0.125 | 0.016 | 2 | 4 (≈ 4.58 µM) | 8 | 0.125 (≈ 0.143 µM) | 32 | 4
CC[C@H]1OC(=O)[C@@](C)(F)C(=O)[C@H](C)[C@@H](O[C@@H]2O[C@H](C)C[C@H](N(C)C)[C@H]2O)[C@](C)(OC/C=C/c2ccc3ncc(C(=O)O)cc3c2)C[C@@H](C)/C(=N\OC)[C@H](C)[C@H]2OC(=O)O[C@@]21C | > 256 | > 0.062 | 0.5 (≈ 0.583 µM) | 8 | 8 (≈ 9.32 µM) | 0.5 | >8 |  | 0.062 | 4 (≈ 4.66 µM) | 2 | 2 | 0.031 | ≤ 0.008 | 2 | 16 (≈ 18.6 µM) | 8 | 0.062 (≈ 0.0723 µM) | 4 | 8
